From PubChem BioAssay
TAAR1 ag: agonists of human TAAR1. Q96RJ0. CHO RD-HGA16 TAAR1, Fluo-8 calcium fluorescence; vehicle wells 0%, saturating PEA agonist 100%. 0.99% of 360,000 active. activation, % at 3 µM. AID 624467;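 active = activation above the mean activation of all test compounds in the run plus 3 SD, cut at about 38% in these data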
Target sequence (Q96RJ0 whole entry, looked up): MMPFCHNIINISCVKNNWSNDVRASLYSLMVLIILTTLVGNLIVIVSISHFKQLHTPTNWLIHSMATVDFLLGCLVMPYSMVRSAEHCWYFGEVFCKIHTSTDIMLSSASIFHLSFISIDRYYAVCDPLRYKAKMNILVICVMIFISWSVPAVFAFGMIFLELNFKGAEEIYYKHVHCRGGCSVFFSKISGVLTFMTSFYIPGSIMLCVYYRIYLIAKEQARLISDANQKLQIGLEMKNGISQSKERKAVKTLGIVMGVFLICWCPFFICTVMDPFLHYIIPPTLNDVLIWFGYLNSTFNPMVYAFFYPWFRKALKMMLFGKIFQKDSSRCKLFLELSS
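System: CHO-derived RD-HGA16 cells with stable Gα16 and human TAAR1 / Times: 17-24 h plating, Fluo-8 75 min 37 °C, 30 min RT / Technique: calcium-sensitive Fluo-8 signal, excitation 470-495, emission 515-575 nm / Measure: % activation relative to PEA EC100 response / Benchmarks: DMSO and PEA EC100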
M4 ag: CHRM4 agonism in calcium assay; P08173; CHO-K1 hM4/Gqi5, Fluo-8 calcium fluorescence; vehicle 0%, full acetylcholine response 100%; activation, % at 3 µM; 0.14% of 360,000 active;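 active = activation above the run mean over all test wells plus 3 SD, cut at about 32% in these data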;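 note: peak over basal fluorescence ratio per well then scaled between controls; 0% = DMSO wells and 100% = acetylcholine at EC100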
TAAR1 antagonist: human TAAR1 antagonism. Q96RJ0. 1.5% of 360,000 active. inhibition, % at 3 µM. AID 624466. CHO RD-HGA16 TAAR1, Fluo-8 calcium fluorescence, antagonist;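 active = inhibition above a per-plate cutoff, the mean inhibition of test compounds on that plate plus 3 SD, cut at about 49% in these data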;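 note: 0% = DMSO plus EC80 beta-PEA response and 100% = DMSO alone without agonist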
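Assay system: RD-HGA16 CHO cells with stable hTAAR1 and Gα16 / Reagent: EC80 β-phenethylamine stimulus / Doses: 3 µM, single point / Timing: dye loading 75 min at 37 °C, then 30 min room temperature / Measured by: Fluo-8 intracellular calcium dye fluorescence, real-time kinetic reads / Controls: vehicle wells and EC80 agonist wells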
CHRM4 antagonist: CHRM4 antagonism in calcium assay; P08173; CHO-hM4 cells, ACh EC80, Fluo-8 calcium fluorescence; inhibition, % at 3 µM; 0.73% of 360,000 active; AID 624125;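 active = inhibition above its plate's cutoff, the mean inhibition of sample wells plus 3 SD, cut at about 27% in these data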;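 note: 0% = acetylcholine EC80 with DMSO and 100% = DMSO without agonist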
CHRM4 PAM: positive allosteric modulators of human muscarinic M4 receptor | CHO-K1 hM4/Gqi5, Fluo-8 calcium fluorescence, ACh EC20; 0% = ACh EC20, 100% = maximal ACh | activation, % at 3 µM | 0.4% of 360,000 active;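 active = activation above its plate's cutoff, the mean activation of sample wells plus 3 SD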
TAAR1 nonsel count: nonselective antagonism, TAAR1 counter-screen; shares compounds with TAAR1 antagonist; 77% of 2,400 active; counterscreen cell line, calcium fluorescence, antagonist mode; AID 651780; inhibition, % at 3 µM; in the data active = inhibition above about 22%;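 note: CHO-Ga16 host cells stimulated with ATP at an EC80 level; 0% = agonist EC80 plus vehicle and 100% = vehicle without agonist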
TAAR1 ant conf: human TAAR1 antagonism, confirmed; TAAR1-expressing cells, fluorescence antagonist read-out; shares compounds with TAAR1 antagonist; 40% of 2,400 active; inhibition, % at 3 µM; in the data active = inhibition above about 49%;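 note: CHO-Ga16 host cells challenged with agonist PEA near its EC80; 0% = agonist at EC80 plus vehicle and 100% = vehicle with no agonist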
Ga16 nonsel ag: counter-screen for TAAR1 antagonists: nonselective Ga16 agonists; Ga16-expressing cells, calcium fluorescence, agonist counterscreen; shares compounds with TAAR1 antagonist; 18% of 2,400 active; activation, % at 3 µM; AID 651953; in the data active = activation above about 12%;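 note: 0% = vehicle wells and 100% = saturating stimulus response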
TAAR1 ag count: counter-screen for human TAAR1 antagonists: TAAR1 agonists | hTAAR1 cell line, fluorescence activation, agonist mode | AID 651955 | shares compounds with TAAR1 antagonist | activation, % at 3 µM | 2% of 2,400 active; in the data active = activation above about 37%;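 note: CHO cells stably expressing TAAR1 with calcium dye readout; 0% = DMSO vehicle and 100% = full agonist response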
Starred values were filed as active, the others as inactive; x = no result given. In the library only some 3% were active in any assay of this set; here they are far more common.

SMILES	TAAR1 ag	M4 ag	TAAR1 antagonist	CHRM4 antagonist	CHRM4 PAM	TAAR1 nonsel count	TAAR1 ant conf	Ga16 nonsel ag	TAAR1 ag count
COc1ccccc1NC(=O)c1ccc(NC(=O)COC(=O)C2(C)CC2(Cl)Cl)cc1 (stereo unspecified)	13	16	63*	8	-15	29*	61*	11	8
CN1OC[C@@H]2CN3C(=NCCc4ccccc4)Sc4ccccc4[C@@H]3C[C@@H]21	23	x	-16	x	x	x	x	x	x
CCC(C)Sc1ccc([C@@H]2[C@H]3C(=O)N(CC)C(=O)[C@H]3[C@]3(C(=O)OC)CCCCN23)cc1 (stereo partly specified)	3	2	11	-1	6	x	x	x	x
Cc1c(Cl)cccc1NC(=O)CNC(=O)c1ccc(F)cc1	7	2	-19	21	-6	x	x	x	x
CCc1ccc(N/C(SCc2cccc(F)c2)=C(/C#N)C(=O)NCc2ccco2)cc1	11	1	50*	5	-6	0	15	2	4
CC1(C)CC(=O)c2c(O)cc(OCC(=O)Nc3ccc(S(N)(=O)=O)cc3)cc2O1	3	3	-1	-6	2	x	x	x	x
Cc1c(N=C2N=C(NC(=O)c3cccs3)c3ccccc32)c(=O)n(-c2ccccc2)n1C	18	2	59*	1	-2	42*	49*	18*	13
O=c1c2ccccc2nc(COc2ccccc2)n1/N=C/c1ccc(O)c(O)c1	10	3	68*	4	-20	20	35	7	4
CCCCCCn1c2c(c(=N)c3c1CCC3)CCC2	14	2	3	10	9	x	x	x	x
Cc1ccccc1C(=O)N1CCN(c2ccc(NC(=O)c3ccc4c(c3)OCCO4)cc2)CC1	19	26	77*	4	-13	43*	56*	17*	16
COC(=O)/C=C1\OC(C2CC2)c2ccccc21 (stereo unspecified)	1	0	-25	13	-1	x	x	x	x
COc1ccccc1N1CCN(c2nc3ccccc3nc2C(C#N)C(=O)OC(C)C)CC1 (stereo unspecified)	2	1	73*	0	-8	10	48	2	4
Cc1ccccc1-c1cc(C(=O)NCc2ccc(OC(F)(F)F)cc2)n(CC2CC(c3cccnc3)=NO2)n1 (stereo unspecified)	16	13	70*	14	-2	36*	53*	7	11
CCCCOc1ccc(CNn2c(C)nc3ccccc3c2=O)cc1	10	-1	59*	4	-1	29*	44	2	2
C#Cc1cccc(Nc2nc(NCc3ccccc3OC)nc3ccsc23)c1	5	14	52*	30*	-10	x	x	x	x
O=C(O)COc1cccc2ccccc12	4	1	-3	-2	3	x	x	x	x
COc1ccc(NC(=O)CN(C)C(=O)c2cc(-c3ccccc3)nc3ccccc23)cc1	17	20	55*	6	-7	28*	43	7	11
CCOC(=O)c1sc2nc[nH]c(=O)c2c1C	-2	0	2	13	9	x	x	x	x
COc1ccccc1N/C(N)=N/c1nc(C)cc(C)n1	2	3	-6	-12	2	x	x	x	x
